Experimental data: ChEMBL document CHEMBL3407388, “Synthesis, anticancer activity and molecular docking studies on a series of heterocyclic trans-cyanocombretastatin analogues as antitubulin agents” (2015)

How the values were obtained:
Assay type in all cases: functional
[1] = system: SF-268; assay: Cytotoxicity against human SF268 cells assessed as growth inhibition after 48 hrs by SRB assay; settings: SF-268, 48 h
Procedure, shortened: (§1)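 NCI 60-cell panel; compounds passing a single-dose screen (10−5 M, 48 h) were tested at five 10-fold dilutions (10−4 to 10−8 M) with 48 h drug exposure. GI50 is the molar concentration giving 50% reduction in net cell growth relative to cell numbers on day 0.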

[2] = system: NCI-H23; assay: Cytotoxicity against human NCI-H23 cells assessed as growth inhibition after 48 hrs by SRB assay; settings: NCI-H23, 48 h; procedure, shortened: as §1
[3] = system: SF-539; assay: Cytotoxicity against human SF539 cells assessed as growth inhibition after 48 hrs by SRB assay; settings: SF-539, 48 h; procedure, shortened: as §1
[4] = system: NCI-H226; assay: Cytotoxicity against human NCI-H226 cells assessed as growth inhibition after 48 hrs by SRB assay; settings: NCI-H226, 48 h; procedure, shortened: as §1
[5] = system: LOX IMVI; assay: Cytotoxicity against human LOXIMVI cells assessed as growth inhibition after 48 hrs by SRB assay; procedure, shortened: as §1
[6] = system: MDA-MB-435; assay: Cytotoxicity against human MDA-MB-435 cells assessed as growth inhibition after 48 hrs by SRB assay; settings: MDA-MB-435, 48 h; procedure, shortened: as §1
[7] = system: BT-549; assay: Cytotoxicity against human BT549 cells assessed as growth inhibition after 48 hrs by SRB assay; settings: BT-549, 48 h; procedure, shortened: as §1
[8] = system: SN12C; assay: Cytotoxicity against human SN12C cells assessed as growth inhibition after 48 hrs by SRB assay; procedure, shortened: as §1
[9] = Cytotoxicity against human HCT116 cells assessed as growth inhibition after 48 hrs by SRB assay; settings: HCT-116, 48 h; procedure, shortened: as §1
[10] = system: A498; assay: Cytotoxicity against human A498 cells assessed as growth inhibition after 48 hrs by SRB assay; settings: A498, 48 h; procedure, shortened: as §1
[11] = system: HT-29; assay: Cytotoxicity against human HT-29 cells assessed as growth inhibition after 48 hrs by SRB assay; settings: HT-29, 48 h; procedure, shortened: as §1
[12] = system: NCI-H460; assay: Cytotoxicity against human NCI-H460 cells assessed as growth inhibition after 48 hrs by SRB assay; settings: NCI-H460, 48 h; procedure, shortened: as §1
[13] = system: SK-OV-3; assay: Cytotoxicity against human SKOV3 cells assessed as growth inhibition after 48 hrs by SRB assay; settings: SK-OV-3, 48 h; procedure, shortened: as §1
[14] = Cytotoxicity against human HCT15 cells assessed as growth inhibition after 48 hrs by SRB assay; settings: HCT-15, 48 h; procedure, shortened: as §1
[15] = system: RPMI-8226; assay: Cytotoxicity against human RPMI8226 cells assessed as growth inhibition after 48 hrs by SRB assay; settings: RPMI-8226, 48 h; procedure, shortened: as §1
[16] = system: RXF 393; assay: Cytotoxicity against human RXF393 cells assessed as growth inhibition after 48 hrs by SRB assay; settings: RXF 393, 48 h; procedure, shortened: as §1
[17] = system: 786-0; assay: Cytotoxicity against human 786-0 cells assessed as growth inhibition after 48 hrs by SRB assay; settings: 786-0, 48 h; procedure, shortened: as §1
[18] = system: HL-60(TB); assay: Cytotoxicity against human HL-60(TB) cells assessed as growth inhibition after 48 hrs by SRB assay; settings: HL-60, 48 h
Procedure, shortened: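 NCI 60-cell panel, leukemia subpanel. Five-dose screen at 10-fold dilutions from 10−4 to 10−8 M with 48 h drug exposure. GI50 is the molar concentration giving 50% reduction in net cell growth compared with cell numbers on day 0.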

[19] = system: M14; assay: Cytotoxicity against human M14 cells assessed as growth inhibition after 48 hrs by SRB assay; settings: M14, 48 h; procedure, shortened: as §1
[20] = system: IGROV-1; assay: Cytotoxicity against human IGROV1 cells assessed as growth inhibition after 48 hrs by SRB assay; settings: IGROV-1, 48 h; procedure, shortened: as §1
[21] = Cytotoxicity against human UACC62 cells assessed as growth inhibition after 48 hrs by SRB assay; settings: UACC-62, 48 h
[22] = system: TK-10; assay: Cytotoxicity against human TK10 cells assessed as growth inhibition after 48 hrs by SRB assay; settings: TK-10, 48 h
[23] = Cytotoxicity against human Hs578T cells assessed as growth inhibition after 48 hrs by SRB assay; settings: Hs-578T; procedure, shortened: as §1
[24] = system: COLO 205; assay: Cytotoxicity against human COLO205 cells assessed as growth inhibition after 48 hrs by SRB assay; settings: COLO 205, 48 h; procedure, shortened: as §1
[25] = system: DU-145; assay: Cytotoxicity against human DU145 cells assessed as growth inhibition after 48 hrs by SRB assay; settings: DU-145, 48 h; procedure, shortened: as §1
[26] = Cytotoxicity against human OVCAR8 cells assessed as growth inhibition after 48 hrs by SRB assay; settings: OVCAR-8, 48 h; procedure, shortened: as §1
[27] = system: MCF7; assay: Cytotoxicity against human MCF7 cells assessed as growth inhibition after 48 hrs by SRB assay; settings: MCF7, 48 h; procedure, shortened: as §1
[28] = Cytotoxicity against human OVCAR5 cells assessed as growth inhibition after 48 hrs by SRB assay; settings: OVCAR-5, 48 h; procedure, shortened: as §1
[29] = system: U-251; assay: Cytotoxicity against human U251 cells assessed as growth inhibition after 48 hrs by SRB assay; settings: U-251, 48 h
[30] = Cytotoxicity against human UO31 cells assessed as growth inhibition after 48 hrs by SRB assay; settings: UO-31, 48 h
[31] = system: SNB-19; assay: Cytotoxicity against human SNB19 cells assessed as growth inhibition after 48 hrs by SRB assay; settings: SNB-19, 48 h; procedure, shortened: as §1
[32] = system: SW-620; assay: Cytotoxicity against human SW620 cells assessed as growth inhibition after 48 hrs by SRB assay; settings: SW-620, 48 h
[33] = system: SF-295; assay: Cytotoxicity against human SF295 cells assessed as growth inhibition after 48 hrs by SRB assay; settings: SF-295, 48 h; procedure, shortened: as §1
[34] = system: KM12; assay: Cytotoxicity against human KM12 cells assessed as growth inhibition after 48 hrs by SRB assay; settings: KM12, 48 h; procedure, shortened: as §1
[35] = system: K562; assay: Cytotoxicity against human K562 cells assessed as growth inhibition after 48 hrs by SRB assay; settings: K562, 48 h; procedure, shortened: as §1
[36] = system: HCC 2998; assay: Cytotoxicity against human HCC2998 cells assessed as growth inhibition after 48 hrs by SRB assay; settings: HCC 2998, 48 h; procedure, shortened: as §1
[37] = system: CAKI-1; assay: Cytotoxicity against human Caki1 cells assessed as growth inhibition after 48 hrs by SRB assay; settings: CAKI-1, 48 h; procedure, shortened: as §1
[38] = Cytotoxicity against human OVCAR4 cells assessed as growth inhibition after 48 hrs by SRB assay; settings: OVCAR-4, 48 h; procedure, shortened: as §1
[39] = system: MDA-MB-231; assay: Cytotoxicity against human MDA-MB-231 cells assessed as growth inhibition after 48 hrs by SRB assay; settings: MDA-MB-231, 48 h; procedure, shortened: as §1
[40] = Cytotoxicity against human PC3 cells assessed as growth inhibition after 48 hrs by SRB assay; settings: PC-3, 48 h; procedure, shortened: as §1
[41] = Cytotoxicity against human NCI-ADR-RES cells assessed as growth inhibition after 48 hrs by SRB assay; procedure, shortened: as §1
[42] = system: SK-MEL-5; assay: Cytotoxicity against human SK-MEL-5 cells assessed as growth inhibition after 48 hrs by SRB assay; settings: SK-MEL-5, 48 h; procedure, shortened: as §1
[43] = system: MOLT-4; assay: Cytotoxicity against human MOLT4 cells assessed as growth inhibition after 48 hrs by SRB assay; settings: MOLT-4, 48 h; procedure, shortened: as §1

COc1ccc2[nH]cc(/C=C(\C#N)c3cc(OC)c(OC)c(OC)c3)c2c1
GI50 [1]: 2.14 µM | GI50 [2]: 0.101 µM | GI50 [3]: 0.071 µM | GI50 [4]: 0.17 µM | GI50 [5]: 0.074 µM | GI50 [6]: 0.027 µM | GI50 [7]: 0.348 µM | GI50 [8]: 0.715 µM | GI50 [9]: 0.045 µM | GI50 [10]: 0.025 µM | GI50 [11]: 0.038 µM | GI50 [12]: 0.037 µM | GI50 [13]: 0.056 µM | GI50 [14]: 0.068 µM | GI50 [15]: 0.241 µM | GI50 [16]: 0.033 µM | GI50 [17]: 0.085 µM | GI50 [18]: 0.059 µM | GI50 [19]: 0.052 µM | GI50 [20]: 0.379 µM | GI50 [21]: 0.059 µM | GI50 [22]: 20.1 µM | GI50 [23]: 0.124 µM | GI50 [24]: 0.051 µM | GI50 [25]: 0.153 µM | GI50 [26]: 0.148 µM | GI50 [27]: 0.036 µM | GI50 [28]: 0.516 µM | GI50 [29]: 0.05 µM | GI50 [30]: 1.26 µM | GI50 [31]: 0.089 µM | GI50 [32]: 0.046 µM | GI50 [33]: 0.042 µM | GI50 [34]: 0.044 µM | GI50 [35]: 0.044 µM | GI50 [36]: 0.119 µM | GI50 [37]: 0.072 µM | GI50 [38]: 1.35 µM | GI50 [39]: 0.299 µM | GI50 [40]: 0.054 µM | GI50 [41]: 0.037 µM | GI50 [42]: 0.036 µM | GI50 [43]: 0.198 µM

COc1ccc(/C(C#N)=C/c2cc3ccccc3o2)cc1OC
GI50 [1]: 2.05 µM | GI50 [2]: 3.11 µM | GI50 [3]: 1.56 µM | GI50 [4]: 34.5 µM | GI50 [5]: 0.93 µM | GI50 [6]: 0.229 µM | GI50 [7]: 0.95 µM | GI50 [8]: 0.956 µM | GI50 [9]: 0.418 µM | GI50 [10]: 0.54 µM | GI50 [11]: 0.373 µM | GI50 [12]: 0.472 µM | GI50 [13]: 2.49 µM | GI50 [14]: 0.469 µM | GI50 [15]: 1.32 µM | GI50 [16]: 1.3 µM | GI50 [17]: 5.84 µM | GI50 [18]: 0.481 µM | GI50 [19]: 0.437 µM | GI50 [20]: 1.27 µM | GI50 [21]: 0.557 µM | GI50 [22]: 2.28 µM | GI50 [23]: 1.88 µM | GI50 [24]: 0.404 µM | GI50 [25]: 1.3 µM | GI50 [26]: 3.98 µM | GI50 [27]: 0.446 µM | GI50 [28]: 5.23 µM | GI50 [29]: 0.76 µM | GI50 [30]: 3.79 µM | GI50 [31]: 5.55 µM | GI50 [32]: 0.388 µM | GI50 [33]: 0.708 µM | GI50 [34]: 0.356 µM | GI50 [35]: 0.467 µM | GI50 [36]: 2.33 µM | GI50 [37]: 0.492 µM | GI50 [38]: 7.19 µM | GI50 [39]: 1.21 µM | GI50 [40]: 2.41 µM | GI50 [41]: 0.317 µM | GI50 [42]: 0.564 µM | GI50 [43]: 0.548 µM
